Laboratory results as given in paper PMC3359018 (Chemical science (Royal Society of Chemistry : 2010), 2011).

Legend:
[1] = target: T1, extracellular domain of DC-SIGN (immobilized tetrameric DC-SIGN) (Homo sapiens, UniProt Q9NNX6); type: binding; conditions: read-out: Kd of probe to immobilized tetrameric DC-SIGN
T1 sequence (Q9NNX6 59-404 limits assumed): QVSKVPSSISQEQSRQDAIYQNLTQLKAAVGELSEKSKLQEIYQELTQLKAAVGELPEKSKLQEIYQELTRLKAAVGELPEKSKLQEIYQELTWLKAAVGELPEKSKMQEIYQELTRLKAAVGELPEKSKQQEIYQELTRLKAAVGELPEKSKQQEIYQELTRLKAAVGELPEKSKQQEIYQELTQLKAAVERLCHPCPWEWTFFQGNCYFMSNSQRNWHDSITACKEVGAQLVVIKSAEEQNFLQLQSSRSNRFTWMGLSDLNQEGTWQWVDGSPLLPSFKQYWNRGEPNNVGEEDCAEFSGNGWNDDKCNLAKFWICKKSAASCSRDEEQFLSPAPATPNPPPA

[2] = target: T2, DC-SIGN producing Raji cells (Homo sapiens, UniProt Q9NNX6); experiment: Flow cytometry assay of binding and uptake of fluorescent mannosylated probe; type: cell-based; conditions: competitor at 100 mM; Man-Fl-BSA probe
T2 sequence (Q9NNX6 1-404): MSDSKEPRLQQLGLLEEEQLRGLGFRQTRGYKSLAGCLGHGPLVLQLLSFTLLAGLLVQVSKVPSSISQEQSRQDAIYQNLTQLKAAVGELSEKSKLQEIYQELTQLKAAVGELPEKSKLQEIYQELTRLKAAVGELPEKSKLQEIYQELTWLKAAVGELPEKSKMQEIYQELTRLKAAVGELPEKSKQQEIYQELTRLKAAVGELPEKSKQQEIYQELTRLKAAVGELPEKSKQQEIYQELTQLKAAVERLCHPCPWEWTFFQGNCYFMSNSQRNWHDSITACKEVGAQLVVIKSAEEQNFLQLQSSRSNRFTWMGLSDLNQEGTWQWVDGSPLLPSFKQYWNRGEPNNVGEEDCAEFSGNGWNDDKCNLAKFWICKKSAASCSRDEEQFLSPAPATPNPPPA
In short: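 Raji (Burkitt's lymphoma) cells stably transfected with a DC-SIGN expression vector. Surface DC-SIGN was checked with AZND1-PE antibody by microscopy and with DCN46-FITC by flow cytometry. Cells were exposed to fluorescent Man-Fl-BSA with or without test compound; ManNAc (100 mM) served as carbohydrate competitor. Percent inhibition was taken from the geometric mean fluorescence, normalized to cells without inhibitor.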

Kd [1] | probe uptake by DC-SIGN-positive cells [2] | Molecule
2 mM | – | Man-Fl-BSA: fluorescent mannosylated glycoconjugate probe (fluorescein, mannose, BSA)
– | significant decrease | CC(=O)N[C@@H]1C(O)O[C@H](CO)[C@@H](O)[C@@H]1O (some centres unmarked) [ManNAc, N-acetylmannosamine]
